Here are results for twelve compounds from ChEMBL document CHEMBL6177914, “Human microbiome derived synthetic antimicrobial peptides with activity against Gram-negative, Gram-positive, and antibiotic resistant bacteria” (RSC Med Chem, 2025).

The subject of data set [1] is Pseudomonas aeruginosa. As to the kind of experiment: Antibacterial activity against Pseudomonas aeruginosa BAA 1744 assessed as inhibition of bacterial growth incubated for 24 hrs by absorbance based microplate reader analysis. Type of data set: functional. An outline of the steps: (§1)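 Broth microdilution. An overnight single-colony culture in recommended broth was diluted 1:10 000, and peptide serial dilutions in DMSO were added (4 µL into 196 µL). Plates incubated 24 h at 37 °C, aerobic or anaerobic as required, then OD600 read. Inhibition was calculated against pathogen-only and blank wells.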

For data set [2], the system named is Enterococcus faecium. As to the kind of experiment: Bactericidal activity against vancomycin resistant Enterococcus faecium BAA 2317 assessed as inhibition of bacterial growth at MIC concentration incubated for 48 hrs by broth microdilution assay. Type of data set: functional, organism-based. An outline of the steps:
(§2)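 Plates were incubated 48 h at 37 °C and examined for colonies. A fidaxomicin-treated culture at 1 µM served as the control.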
On the technique in general: Broth dilution looks for growth in wells or tubes with falling amounts of substance.

Data set [3] has as its system Salmonella enterica. As to the kind of experiment: Antibacterial activity against Salmonella enterica ATCC 13314 assessed as inhibition of bacterial growth incubated for 24 hrs by absorbance based microplate reader analysis. Format: functional. An outline of the steps: as §1
Data set [4] has as its system Pseudomonas aeruginosa. As to the kind of experiment: Bactericidal activity against Pseudomonas aeruginosa BAA 1744 assessed as inhibition of bacterial growth at MIC concentration incubated for 48 hrs by broth microdilution assay. Type of data set: functional, organism-based. An outline of the steps: (§3)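 From broth-microdilution wells showing no growth, 10 µL was spotted onto agar and incubated 48 h at 37 °C. Plates were inspected for colonies. Fidaxomicin at 1 µM served as control.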

Data set [5] relates to Enterococcus faecium. The data set can be described thus: Antibacterial activity against vancomycin resistant Enterococcus faecium BAA 2317 assessed as inhibition of bacterial growth incubated for 24 hrs by absorbance based microplate reader analysis. Conditions: for MIC: read-out: MIC100. Format: functional. An outline of the steps:
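Broth microdilution. A single colony was grown 24 h in its recommended broth, then diluted 1:10 000 in the same medium. Peptide serial dilutions were added from DMSO stock at 4 µL per 196 µL inoculated medium. Plates were incubated aerobically or anaerobically as each pathogen requires, at 37 °C for 24 h, and OD600 was read. MIC was the lowest concentration giving 100% growth inhibition. Duplicate wells; assay repeated five times independently.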

Data set [6] has as its system Listeria monocytogenes. The data set can be described thus: Bactericidal activity against Listeria monocytogenes ATCC 15313 assessed as inhibition of bacterial growth at MIC concentration incubated for 48 hrs by broth microdilution assay. Type of data set: functional, organism-based. The method in brief: as §3
The test system of data set [7] is Escherichia coli. The data set can be described thus: Antibacterial activity against Escherichia coli ATCC 33694 assessed as inhibition of bacterial growth incubated for 24 hrs by absorbance based microplate reader analysis. Format: functional. An outline of the steps: as §1
Data set [8] relates to Escherichia coli. As to the kind of experiment: Bactericidal activity against Escherichia coli ATCC 33694 assessed as inhibition of bacterial growth at MIC concentration incubated for 48 hrs by broth microdilution assay. Type of data set: functional, organism-based. An outline of the steps: as §3
Data set [9] relates to Clostridioides difficile. As to the kind of experiment: Antibacterial activity against Clostridium difficile ATCC 43602 assessed as inhibition of bacterial growth incubated for 24 hrs by absorbance based microplate reader analysis. Type of data set: functional. Conditions: read-out: MIC100.
Data set [10] relates to Staphylococcus aureus. As to the kind of experiment: Bactericidal activity against methicillin resistant Staphylococcus aureus BAA 2313 assessed as inhibition of bacterial growth at MIC concentration incubated for 48 hrs by broth microdilution assay. Type of data set: functional, organism-based. The method in brief:
as §2

The nature of data set [11]: Retention time of compound by RP-HPLC analysis. Format: physicochemical. The method in brief:
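Analytical reversed-phase HPLC.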

For data set [12], the system named is Caco-2. The data set can be described thus: Anti-inflammatory activity in human Caco-2 cells infected with Clostridium difficile ATCC 43602 assessed as reduction in IL-6 level at MIC concentration by ELISA relative to control. Format: functional. More on the design: scale not given: the % may be the effect or the level left. An outline of the steps:
(§4)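 Caco-2 cells grown in DMEM + 10% FBS, 37 °C, 5% CO2, to 90% confluence, then seeded 30 000 cells/well and held 24 h. C. difficile was grown overnight anaerobically in meat broth, washed in PBS, and 1 µL of 0.5 OD600 culture added per 300 µL medium. […] Cytokine in supernatant measured by ELISA; three independent replicates.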
(In general: In an ELISA, binding on a coated surface is turned into a signal by an enzyme label.)

The test system of data set [13] is Clostridioides difficile. The data set can be described thus: Bactericidal activity against Clostridium difficile ATCC 43602 assessed as inhibition of bacterial growth at MIC concentration incubated for 48 hrs by broth microdilution assay. Format: functional, organism-based. The method in brief: as §3
Data set [14] concerns Salmonella enterica. The data set can be described thus: Bactericidal activity against Salmonella enterica ATCC 13314 assessed as inhibition of bacterial growth at MIC concentration incubated for 48 hrs by broth microdilution assay. Format: functional, organism-based. The method in brief: as §3
The subject of data set [15] is Staphylococcus aureus. As to the kind of experiment: Bactericidal activity against Staphylococcus aureus ATCC 25923 assessed as inhibition of bacterial growth at MIC concentration incubated for 48 hrs by broth microdilution assay. Type of data set: functional, organism-based. The method in brief: as §3
Data set [16] deals with Staphylococcus aureus. As to the kind of experiment: Antibacterial activity against methicillin resistant Staphylococcus aureus BAA 2313 assessed as inhibition of bacterial growth incubated for 24 hrs by absorbance based microplate reader analysis. Format: functional. The method in brief:
(§5)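 Broth microdilution. A single colony was grown 24 h in its recommended broth, then diluted 1:10 000 in the same medium. Peptide serial dilutions were added from DMSO stock at 4 µL per 196 µL inoculated medium. Plates were incubated aerobically or anaerobically as each pathogen requires, at 37 °C for 24 h, and OD600 was read. Duplicate wells; assay repeated five times independently.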

The subject of data set [17] is Listeria monocytogenes. The data set can be described thus: Antibacterial activity against Listeria monocytogenes ATCC 15313 assessed as inhibition of bacterial growth incubated for 24 hrs by absorbance based microplate reader analysis. As to conditions: for MIC: read-out: MIC100. Format: functional. An outline of the steps: as §5
In data set [18] the test system is Caco-2. As to the kind of experiment: Anti-inflammatory activity in human Caco-2 cells infected with Clostridium difficile ATCC 43602 assessed as reduction in TNFalpha level at MIC concentration by ELISA relative to control. More on the design: scale not given: the % may be the effect or the level left. Format: functional. An outline of the steps:
as §4

In brackets after ≈: the same amount, converted by molar mass. Activity calls are given as the source filed them. The calls are words filed in the database; no cut-off is given here.

On to H-IGPLVIPVAAIL-NH2, for which the result in [1], in data set [3] and in data set [7] was inactive. Further, the outcome in data set [2], in [4], in data set [6], in data set [8], in [10] and in data set [13] was Active. Besides, the result in data set [14] and in data set [15] was Active. Besides, the MIC was 1.5 µM in data set [5] and 1.8 µM in [9]. Moreover, in data set [11], the Retention_time came out at 15.83 min. Besides, the Activity in data set [12] is 25%.
Take H-LSKISG-NH2: the result in [1], in data set [3], in data set [16], in data set [5] and in [7] was inactive. The outcome in data set [2], in [4], in data set [6], in [8], in data set [10] and in [13] was Active. The outcome in data set [14] and in [15] was Active. For the same compound, the Retention_time in [11] is reported as 9.94 min.
Regarding H-DAWNHADELV-NH2, the result in data set [17], in [1], in data set [3], in [5] and in data set [7] was inactive. Also, the result in [2], in data set [4], in data set [6], in data set [8], in data set [10] and in data set [13] was Active. Moreover, the outcome in [14] and in data set [15] was Active. Also, the Activity in data set [18] came out at 0%. This compound registered a Retention_time in [11] of 15.95 min.
In the case of H-KISGGIGPLV-NH2, the outcome in data set [17], in [1], in [3], in [16], in [5] and in data set [7] was inactive. Also, the result in data set [2], in data set [4], in [6], in [8], in data set [10] and in data set [13] was Active. Besides, the outcome in data set [14] and in data set [15] was Active. The compound further gave a Retention_time in [11] of 17.32 min.
Regarding `CCc1c(Cl)c(O)c(Cl)c(O)c1C(=O)O[C@H]1[C@H](O)[C@H](OC)[C@H](OC/C2=C\C=C\C[C@H](O)/C(C)=C/[C@H](CC)[C@@H](O[C@@H]3OC(C)(C)[C@@H](OC(=O)C(C)C)[C@H](O)[C@@H]3O)/C(C)=C/C(C)=C/C[C@@H]([C@@H](C)O)OC2=O)O[C@@H]1C` [FIDAXOMICIN], the MIC is 1 µM (≈ 1.06 µg/mL) in data set [17], 2 µM (≈ 2.12 µg/mL) in data set [5] and 1 µM (≈ 1.06 µg/mL) in data set [9].
H-LSKISGGIGP-NH2: the result in [1], in [3], in [16], in data set [5] and in data set [7] was inactive. Further, the outcome in data set [2], in data set [4], in data set [6], in data set [8], in data set [10] and in data set [13] was Active. For the same compound, the result in data set [14] and in data set [15] was Active. The same compound gave a Retention_time in data set [11] of 13.63 min.
Consider `CC[C@H](C)[C@H](NC(=O)[C@H](C)NC(=O)[C@H](C)NC(=O)[C@@H](N)C(C)C)C(=O)N[C@@H](CC(C)C)C(=O)NCC(=O)N[C@@H](Cc1ccccc1)C(=O)N[C@@H](CC(C)C)C(=O)N[C@@H](C)C(=O)N[C@H](C(N)=O)[C@@H](C)O`, for which the Retention_time in data set [11] was 14.9 min.
Consider `CC[C@H](C)[C@H](NC(=O)[C@H](C)NC(=O)[C@H](C)NC(=O)[C@@H](N)C(C)C)C(=O)N[C@@H](CC(C)C)C(=O)NCC(=O)N[C@@H](Cc1ccccc1)C(=O)N[C@@H](CC(C)C)C(=O)N[C@@H](C)C(=O)N[C@@H](C(N)=O)[C@H](C)O`, for which the outcome in [17], in data set [1], in data set [3], in data set [16], in data set [5] and in data set [7] was inactive. Also, the outcome in [2], in data set [4], in data set [6], in data set [8], in data set [10] and in data set [13] was Active. Further, the result in data set [14] and in data set [15] was Active.
In the case of H-KLNEVELSKISGG-NH2, the MIC in data set [17] came out at 2.6 µM. Further, the outcome in [1], in data set [3] and in data set [7] was inactive. The result in data set [2], in data set [4], in [6], in data set [8], in data set [10] and in data set [13] was Active. The outcome in [14] and in data set [15] was Active. In addition, the Retention_time in data set [11] turned out to be 14.98 min.
As to H-MNKLNEVELSKI-NH2, the outcome in [1], in [3], in [16], in data set [5] and in data set [7] was inactive. Further, the result in [2], in data set [4], in data set [6], in [8], in data set [10] and in data set [13] was Active. Further, the result in data set [14] and in data set [15] was Active. The compound also displayed a Retention_time in data set [11] of 11.81 min.
Consider `O=C(O)c1cn(C2CC2)c2cc(N3CCNCC3)c(F)cc2c1=O` [CIPROFLOXACIN], for which the MIC in [5] was 4 µM (≈ 1.33 µg/mL).
Consider H-HADELVAGVKQ-NH2, for which the outcome in data set [1], in [3] and in data set [7] was inactive. In addition, the result in data set [2], in data set [4], in data set [6], in [8], in [10] and in data set [13] was Active. Besides, the result in data set [14] and in data set [15] was Active. The compound further showed a Retention_time in data set [11] of 9.41 min.
